Source: PubChem BioAssay (Sanford-Burnham Center for Chemical Genomics)
STEP inh = STEP phosphatase inhibitors, primary screen, biochemical, fluorescence intensity, uHTS. Tyrosine-protein phosphatase non-receptor type 5 (Homo sapiens), P54829. 360,000 tested, 0.25% active. inhibition, % at 20 µM. recombinant STEP, OMFP fluorogenic substrate;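 active = inhibition at 20 µM, scaled per plate between control wells, above about 37%, limit read from the data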;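 also: 0% = DMSO with enzyme and substrate and 100% = substrate only without enzyme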
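Measure: Control-normalized % inhibition with plate pattern correction | Test system: STEP phosphatase, cell-free reaction | Medium: pH 6.0 Bis-Tris with DTT and Tween 20 | Technique: Fluorescence, 480/540 nm | Times: Reaction 20 min, ambient temperature | Doses: Single compound dose of 20 µM, 1% DMSO final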
Scp1 inh = Scp-1 phosphatase inhibitors, primary screen, biochemical, colorimetric, uHTS; 340,000 tested, 0.88% active; inhibition, % at 20 µM; Carboxy-terminal domain RNA polymerase II polypeptide A small phosphatase 1 (Homo …; AID 493091, 2011; Recombinant Scp1, phosphopeptide, malachite green phosphate absorbance;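 active = inhibition above about 50% at 20 µM, limit read from the data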;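 also: plate controls were DMSO wells with enzyme for no effect and wells lacking enzyme for full effect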
Target sequence (Q9GZU7 76-261 limits assumed): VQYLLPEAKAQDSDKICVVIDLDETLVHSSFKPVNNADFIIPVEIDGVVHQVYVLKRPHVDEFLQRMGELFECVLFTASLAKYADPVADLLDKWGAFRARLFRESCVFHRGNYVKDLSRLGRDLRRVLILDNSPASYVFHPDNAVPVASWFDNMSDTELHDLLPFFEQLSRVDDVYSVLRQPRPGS
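Test system: SCP-1 catalytic domain; Buffer or medium: Acidic Tris acetate buffer with magnesium and detergent; Also added: Phosphorylated 17-residue peptide substrate; Compound: single 20 µM dose, 1% DMSO; Schedule: enzyme reaction 45 min at room temperature, colour 5 min, stabilisation 30 min; Signal: Phosphate-binding colour reagent, absorbance read at 630 nm.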
SUMO1-SIM PPI = modulators of SUMO1 protein-protein interactions, primary screen, biochemical, uHTS | Small ubiquitin-related modifier 1 (Homo sapiens), P63165 | SUMO1 binding to a labelled peptide, TR-FRET, 1 h | inhibition, % at 20 µM | 360,000 tested, 0.33% active; in the data active = inhibition above about 37%
Target sequence (P63165 whole entry, looked up): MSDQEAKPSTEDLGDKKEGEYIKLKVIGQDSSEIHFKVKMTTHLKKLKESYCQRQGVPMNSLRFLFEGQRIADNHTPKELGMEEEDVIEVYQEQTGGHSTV
LMPTP block = LMPTP phosphatase inhibitors, primary screen, biochemical, fluorescence intensity, uHTS | Low molecular weight phosphotyrosine protein phosphatase (Homo sapiens), P24666 | recombinant LMPTP-A, OMFP fluorogenic substrate | inhibition, % at 20 µM | 360,000 tested, 0.22% active | AID 651560, 2012;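 active = compounds that cut the enzyme signal by at least half of the control window in the single-dose screen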;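 also: plate controls were DMSO wells with enzyme plus substrate for no effect and substrate without enzyme for full effect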
Target sequence (P24666 whole entry, looked up): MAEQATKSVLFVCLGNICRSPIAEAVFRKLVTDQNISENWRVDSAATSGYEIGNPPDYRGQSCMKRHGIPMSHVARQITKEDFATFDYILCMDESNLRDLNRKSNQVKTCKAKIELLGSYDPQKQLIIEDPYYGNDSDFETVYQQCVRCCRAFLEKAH
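test system = LMPTP-A | amount = 0.625 nM LMPTP-A final | reagent = fluorogenic phosphatase substrate OMFP at 400 µM final | incubation = 50 min at room temperature | benchmarks = no-enzyme low control, uninhibited high control | medium = Bis-Tris pH 6.0, DTT, detergent | signal = fluorescence intensity of OMFP turnover product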
Rpn11 inh = Rpn11 (PSMD14) deubiquitinase inhibitors, primary screen, biochemical, fluorescence polarization, uHTS; 360,000 tested, 0.59% active; human 26S proteasome, Ub4-pepOG fluorescence polarization; 20S core pre-blocked with epoxomicin; AID 588493, 2011; inhibition, % at 20 µM; 26S proteasome non-ATPase regulatory subunit 14 (Homo sapiens), O00487;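 active = inhibition at 20 µM, scaled to each plate's controls, above about 33%, limit read from the data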
DNMT1 block = human DNMT1 methyltransferase inhibitors, primary screen, biochemical, molecular beacon, fluorescence, HinP1I cleavage, uHTS; inhibition (reported as % activation of signal), % at 10 µM; 360,000 tested, 0.83% active; in the data active = inhibition above about 50%
Beacon interf DR = spectral interference with molecular beacon fluorescence, dose response, artefact control for DNMT1 inhibitor project, biochemical, fluorescent molecular beacon; shares compounds with DNMT1 block; spectral interference counter-screen; IC50, µM; 200 tested, under 10 active; AID 602382, 2012; call rule not given here
DNMT1 confirm = DNMT1 methyltransferase inhibitor retest, confirmation, biochemical, molecular beacon, fluorescence, single concentration; shares compounds with DNMT1 block; DNMT1 molecular beacon HinP1I cleavage; inhibition, % at 10 µM; 2,300 tested, 8% active; AID 602385, 2012;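 active = average inhibition of at least 30% in the single-concentration confirmation test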
Beacon interf = shows spectral interference in the DNMT1 beacon assay; activation (fluorescence interference), % at 10 µM; DNMT1 molecular beacon spectral interference counterscreen, fluorescence 485/520; shares compounds with DNMT1 block; AID 602387; 2,300 tested, 1% active;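 active = activation of at least 30% at 10 µM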;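 also: DNMT1 catalytic domain with a HinP1I cleavage step and a FAM/dabcyl DNA beacon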
An asterisk follows results filed as active. Compounds with a hit are over-represented: about 2.3% of the library has one in this group of screens.

CCc1ccc(-c2nc(NC(=O)c3ccc(OCC(=O)Nc4ccc(F)cc4)c(OC)c3)sc2C)cc1 was read as STEP inh 1, Scp1 inh -5, SUMO1-SIM PPI -12, LMPTP block -1, Rpn11 inh -3, DNMT1 block 61*, DNMT1 confirm 0 and Beacon interf 1.
For C/C(N)=C(/C#N)C(=O)CSc1nnc(Nc2ccccc2)s1 the results were STEP inh -2, Scp1 inh -13, SUMO1-SIM PPI 8, LMPTP block -1, Rpn11 inh -5 and DNMT1 block -1.
O=C(CC1SC(N2CCOCC2)=NC1=O)Nc1ccc(Cl)c(C(F)(F)F)c1 (stereo unspecified) was read as STEP inh 1, Scp1 inh 0, SUMO1-SIM PPI 0, LMPTP block -1, Rpn11 inh 1 and DNMT1 block 3.
For O=C(c1cc(-n2cnnc2)ccc1Cl)N1CCN(c2nc(-c3ccccc3)cs2)CC1 the results were STEP inh 4, Scp1 inh 1, SUMO1-SIM PPI -6, LMPTP block 2, Rpn11 inh -5 and DNMT1 block -4.
COc1cc2c(cc1OC)C(=O)C(c1ccc3c(c1)OCO3)CC2 (stereo unspecified) was read as STEP inh 2, SUMO1-SIM PPI -2, LMPTP block 1, Rpn11 inh 8 and DNMT1 block 5.
CC(=O)Nc1ccc(NC(=O)CSc2nnc(-c3ccco3)o2)cc1 was read as STEP inh 0, Scp1 inh -9, SUMO1-SIM PPI 2, LMPTP block 0, Rpn11 inh 3 and DNMT1 block 2.
Cc1cc(Cl)cc(C)c1OCCOCCNCc1ccccc1 was read as STEP inh 2, Scp1 inh 1, SUMO1-SIM PPI -4, LMPTP block -2, Rpn11 inh 1 and DNMT1 block -2.
Cn1[nH]c(C(F)(F)F)cc1=O was read as STEP inh -1, Scp1 inh -6, SUMO1-SIM PPI 1, LMPTP block -1, Rpn11 inh -11 and DNMT1 block 4.
`COc1ccc(Cl)cc1NC(=O)CSc1sc2c(O)cc(=O)[nH]c2c1C#N` gave STEP inh 11, Scp1 inh 41, SUMO1-SIM PPI 1, LMPTP block 22, Rpn11 inh 27 and DNMT1 block 12.
N[C@@H](Cc1cc(I)c(Oc2cc(I)c(O)c(I)c2)c(I)c1)C(=O)O was read as Scp1 inh 32.
Screening COc1ccc(NC(=O)Nc2ccc3c(c2)C(=O)N([C@H](C)CO)C[C@H](C)[C@@H](CN(C)S(=O)(=O)c2ccccc2)O3)cc1 returned STEP inh 8, Scp1 inh 0, SUMO1-SIM PPI 5, LMPTP block -1, Rpn11 inh -1 and DNMT1 block -7.
For O=C1c2oc3ccc(Cl)cc3c(=O)c2C(c2cccc(Br)c2)N1CCO (stereo unspecified) the results were STEP inh 0, Scp1 inh -3, SUMO1-SIM PPI -13, LMPTP block 0, Rpn11 inh -7, DNMT1 block 61*, DNMT1 confirm 1 and Beacon interf 3.
For Cc1cc(=O)oc2cc(OCC(=O)N/N=C/c3ccccc3O)ccc12 the results were STEP inh 26, Scp1 inh 28, SUMO1-SIM PPI 28, LMPTP block 39, Rpn11 inh 22, DNMT1 block 61*, DNMT1 confirm 1 and Beacon interf -2.
`O=C(N/N=C/c1cc(Br)c(Br)o1)C(O)c1ccccc1` (stereo unspecified) gave STEP inh 4, Scp1 inh 35, SUMO1-SIM PPI -1, LMPTP block 5, Rpn11 inh -12, DNMT1 block 77*, DNMT1 confirm 3 and Beacon interf 2.
Screening Cc1cc(C(=O)NCc2ccco2)c2ccccc2n1 returned STEP inh 0, Scp1 inh -11, SUMO1-SIM PPI -4, LMPTP block 0, Rpn11 inh 18 and DNMT1 block -2.
CCCN(CC(=O)Nc1ccccc1OC)C(=O)c1ccc(S(=O)(=O)Nc2ccccc2)cc1 was read as STEP inh -2, Scp1 inh -4, SUMO1-SIM PPI -4, LMPTP block -1, Rpn11 inh 3, DNMT1 block 62*, DNMT1 confirm 1 and Beacon interf -8.
`CCOC(=O)c1sc(NC(=O)Nc2ccccc2F)nc1C` gave STEP inh 2, Scp1 inh -5, SUMO1-SIM PPI -1, LMPTP block -1, Rpn11 inh -5 and DNMT1 block 4.
Screening Cc1ccc(NC(=O)c2nc[nH]c2C(=O)NCCCNC(=O)c2[nH]cnc2C(=O)Nc2ccc(C)cc2)cc1 returned STEP inh -2, Scp1 inh -2, SUMO1-SIM PPI 2, LMPTP block 0, Rpn11 inh 5, DNMT1 block 59*, DNMT1 confirm 8 and Beacon interf 0.
`O=C(NCCCNc1ccc(C(F)(F)F)cc1[N+](=O)[O-])c1ccc(F)cc1` gave STEP inh 0, Scp1 inh -1, SUMO1-SIM PPI -11, LMPTP block 2, Rpn11 inh 29 and DNMT1 block 5.
Screening COc1cccc(N=Nc2c(=O)[nH]n3c(=O)c4c([nH]c23)CCC4)c1 returned STEP inh 4, Scp1 inh 23, SUMO1-SIM PPI -10, LMPTP block 13, Rpn11 inh -5, DNMT1 block 60*, DNMT1 confirm -1 and Beacon interf -5.
